Experimental data published in ChEMBL document CHEMBL1157526, “Development of novel beta-amyloid probes based on 3,5-diphenyl-1,2,4-oxadiazole” (Bioorg Med Chem, 2008).

Legend:
[1] = Displacement of [125I]IMPY from amyloid beta (1-42) aggregates
Procedure, shortened: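 Synthetic Aβ(1–42) dissolved at 0.25 mg/mL in 10 mM sodium phosphate, 1 mM EDTA, pH 7.4, aggregated 42 h at 37 °C with gentle constant shaking. Competition against [125I]IMPY (2200 Ci/mmol, >95% radiochemical purity). Filter-bound radioactivity gamma-counted, specific binding under 15% of total. IC50 from displacement curves, Ki by Cheng-Prusoff. Mean ± SEM of 3–6 independent experiments.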

Heart [2] = experiment: Biodistribution in ddY mouse heart at 0.5 uCi, iv after 2 mins; type: ADME, organism-based; settings: in vivo
Procedure, shortened: (§1)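 Normal male-unspecified ddY mice (5-week-old, 22–25 g) given radioiodinated ligand by tail-vein injection, killed at set times post-injection. Organs removed and weighed, radioactivity counted in a gamma counter. Expressed as % injected dose per gram, stomach as % injected dose per organ. Mean (s.d.) of 3–5 animals per time point.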

Liver [3] = experiment: Biodistribution in ddY mouse liver at 0.5 uCi, iv after 30 mins; type: ADME, organism-based; settings: in vivo, 0.5 h; procedure, shortened: as §1
Kidney [4] = experiment: Biodistribution in ddY mouse kidney at 0.5 uCi, iv after 10 mins; type: ADME, organism-based; settings: in vivo; procedure, shortened: as §1
Intestine [5] = experiment: Biodistribution in ddY mouse intestine at 0.5 uCi, iv after 10 mins; type: ADME, organism-based; settings: in vivo; procedure, shortened: as §1
Brain [6] = experiment: Biodistribution in ddY mouse brain at 0.5 uCi, iv after 10 mins; type: ADME, organism-based; settings: in vivo; procedure, shortened: as §1
Liver [7] = experiment: Biodistribution in ddY mouse liver at 0.5 uCi, iv after 60 mins; type: ADME, organism-based; settings: in vivo, 1 h; procedure, shortened: as §1
Spleen [8] = experiment: Biodistribution in ddY mouse spleen at 0.5 uCi, iv after 2 mins; type: ADME, organism-based; settings: in vivo; procedure, shortened: as §1
Spleen [9] = experiment: Biodistribution in ddY mouse spleen at 0.5 uCi, iv after 10 mins; type: ADME, organism-based; settings: in vivo; procedure, shortened: as §1
Liver [10] = experiment: Biodistribution in ddY mouse liver at 0.5 uCi, iv after 2 mins; type: ADME, organism-based; settings: in vivo; procedure, shortened: as §1
Liver [11] = experiment: Biodistribution in ddY mouse liver at 0.5 uCi, iv after 10 mins; type: ADME, organism-based; settings: in vivo; procedure, shortened: as §1
Heart [12] = experiment: Biodistribution in ddY mouse heart at 0.5 uCi, iv after 60 mins; type: ADME, organism-based; settings: in vivo, 1 h; procedure, shortened: as §1
Blood [13] = experiment: Biodistribution in ddY mouse blood at 0.5 uCi, iv after 30 mins; type: ADME, organism-based; settings: in vivo, 0.5 h; procedure, shortened: as §1
Kidney [14] = experiment: Biodistribution in ddY mouse kidney at 0.5 uCi, iv after 30 mins; type: ADME, organism-based; settings: in vivo, 0.5 h; procedure, shortened: as §1
Pancreas [15] = experiment: Biodistribution in ddY mouse pancreas at 0.5 uCi, iv after 2 mins; type: ADME, organism-based; settings: in vivo; procedure, shortened: as §1
Heart [16] = experiment: Biodistribution in ddY mouse heart at 0.5 uCi, iv after 30 mins; type: ADME, organism-based; settings: in vivo, 0.5 h; procedure, shortened: as §1
Brain [17] = experiment: Biodistribution in ddY mouse brain at 0.5 uCi, iv after 30 mins; type: ADME, organism-based; settings: in vivo, 0.5 h; procedure, shortened: as §1
Pancreas [18] = experiment: Biodistribution in ddY mouse pancreas at 0.5 uCi, iv after 60 mins; type: ADME, organism-based; settings: in vivo, 1 h; procedure, shortened: as §1
Pancreas [19] = experiment: Biodistribution in ddY mouse pancreas at 0.5 uCi, iv after 10 mins; type: ADME, organism-based; settings: in vivo; procedure, shortened: as §1
Spleen [20] = experiment: Biodistribution in ddY mouse spleen at 0.5 uCi, iv after 30 mins; type: ADME, organism-based; settings: in vivo, 0.5 h; procedure, shortened: as §1
Spleen [21] = experiment: Biodistribution in ddY mouse spleen at 0.5 uCi, iv after 60 mins; type: ADME, organism-based; settings: in vivo, 1 h; procedure, shortened: as §1
Blood [22] = experiment: Biodistribution in ddY mouse blood at 0.5 uCi, iv after 2 mins; type: ADME, organism-based; settings: in vivo; procedure, shortened: as §1
Intestine [23] = experiment: Biodistribution in ddY mouse intestine at 0.5 uCi, iv after 30 mins; type: ADME, organism-based; settings: in vivo, 0.5 h; procedure, shortened: as §1
Blood [24] = experiment: Biodistribution in ddY mouse blood at 0.5 uCi, iv after 60 mins; type: ADME, organism-based; settings: in vivo, 1 h; procedure, shortened: as §1
Heart [25] = experiment: Biodistribution in ddY mouse heart at 0.5 uCi, iv after 10 mins; type: ADME, organism-based; settings: in vivo; procedure, shortened: as §1
Stomach [26] = experiment: Biodistribution in ddY mouse stomach at 0.5 uCi, iv after 30 mins; type: ADME, organism-based; settings: in vivo, 0.5 h; procedure, shortened: as §1
Brain [27] = experiment: Biodistribution in ddY mouse brain at 0.5 uCi, iv after 60 mins; type: ADME, organism-based; settings: in vivo, 1 h; procedure, shortened: as §1
Brain [28] = experiment: Biodistribution in ddY mouse brain at 0.5 uCi, iv after 2 mins; type: ADME, organism-based; settings: in vivo; procedure, shortened: as §1
Pancreas [29] = experiment: Biodistribution in ddY mouse pancreas at 0.5 uCi, iv after 30 mins; type: ADME, organism-based; settings: in vivo, 0.5 h; procedure, shortened: as §1
Kidney [30] = experiment: Biodistribution in ddY mouse kidney at 0.5 uCi, iv after 2 mins; type: ADME, organism-based; settings: in vivo; procedure, shortened: as §1
Blood [31] = experiment: Biodistribution in ddY mouse blood at 0.5 uCi, iv after 10 mins; type: ADME, organism-based; settings: in vivo; procedure, shortened: as §1
Intestine [32] = experiment: Biodistribution in ddY mouse intestine at 0.5 uCi, iv after 2 mins; type: ADME, organism-based; settings: in vivo; procedure, shortened: as §1
Stomach [33] = experiment: Biodistribution in ddY mouse stomach at 0.5 uCi, iv after 10 mins; type: ADME, organism-based; settings: in vivo; procedure, shortened: as §1
Stomach [34] = experiment: Biodistribution in ddY mouse stomach at 0.5 uCi, iv after 60 mins; type: ADME, organism-based; settings: in vivo, 1 h; procedure, shortened: as §1
Kidney [35] = experiment: Biodistribution in ddY mouse kidney at 0.5 uCi, iv after 60 mins; type: ADME, organism-based; settings: in vivo, 1 h; procedure, shortened: as §1
Intestine [36] = experiment: Biodistribution in ddY mouse intestine at 0.5 uCi, iv after 60 mins; type: ADME, organism-based; settings: in vivo, 1 h; procedure, shortened: as §1
Stomach [37] = experiment: Biodistribution in ddY mouse stomach at 0.5 uCi, iv after 2 mins; type: ADME, organism-based; settings: in vivo; procedure, shortened: as §1

**Q.** Which Ki [1] does the source give for `CNc1ccc(-c2nc(-c3ccc(I)cc3)no2)cc1` here?
**A.** 14.3 nM

**Q.** For `CNc1ccc(-c2nc(-c3ccc([125I])cc3)no2)cc1`, which Drug uptake (Heart [2]) is on record?
**A.** 9.51 % ID/g

**Q.** And the Drug uptake (Liver [3])?
**A.** 8.53 % ID/g

**Q.** What about the Drug uptake (Kidney [4]) of the same compound?
**A.** 5.3 % ID/g

**Q.** What about the Drug uptake (Intestine [5]) of the same compound?
**A.** 2.83 % ID/g

**Q.** And the Drug uptake (Brain [6])?
**A.** 1.98 % ID/g

**Q.** What about the Drug uptake (Liver [7]) of the same compound?
**A.** 7.3 % ID/g

**Q.** What about the Drug uptake (Spleen [8]) of the same compound?
**A.** 4.58 % ID/g

**Q.** And the Drug uptake (Spleen [9])?
**A.** 4.7 % ID/g

**Q.** And the Drug uptake (Liver [10])?
**A.** 14.62 % ID/g

**Q.** And the Drug uptake (Liver [11])?
**A.** 12.37 % ID/g

**Q.** And the Drug uptake (Heart [12])?
**A.** 1.27 % ID/g

**Q.** What about the Drug uptake (Blood [13]) of the same compound?
**A.** 1.52 % ID/g

**Q.** And the Drug uptake (Kidney [14])?
**A.** 3.39 % ID/g

**Q.** And the Drug uptake (Pancreas [15])?
**A.** 3.34 % ID/g

**Q.** What about the Drug uptake (Heart [16]) of the same compound?
**A.** 1.68 % ID/g

**Q.** What about the Drug uptake (Brain [17]) of the same compound?
**A.** 2.56 % ID/g

**Q.** What about the Drug uptake (Pancreas [18]) of the same compound?
**A.** 1.88 % ID/g

**Q.** What about the Drug uptake (Pancreas [19]) of the same compound?
**A.** 3.91 % ID/g

**Q.** What about the Drug uptake (Spleen [20]) of the same compound?
**A.** 2.84 % ID/g

**Q.** And the Drug uptake (Spleen [21])?
**A.** 2.14 % ID/g

**Q.** What about the Drug uptake (Blood [22]) of the same compound?
**A.** 3.54 % ID/g

**Q.** And the Drug uptake (Intestine [23])?
**A.** 5.67 % ID/g

**Q.** What about the Drug uptake (Blood [24]) of the same compound?
**A.** 1.54 % ID/g

**Q.** What about the Drug uptake (Heart [25]) of the same compound?
**A.** 3.05 % ID/g

**Q.** And the Drug uptake (Stomach [26])?
**A.** 4.89 % ID/organ

**Q.** And the Drug uptake (Brain [27])?
**A.** 2.7 % ID/g

**Q.** What about the Drug uptake (Brain [28]) of the same compound?
**A.** 1.44 % ID/g

**Q.** What about the Drug uptake (Pancreas [29]) of the same compound?
**A.** 3.06 % ID/g

**Q.** What about the Drug uptake (Kidney [30]) of the same compound?
**A.** 9.53 % ID/g

**Q.** What about the Drug uptake (Blood [31]) of the same compound?
**A.** 1.84 % ID/g

**Q.** What about the Drug uptake (Intestine [32]) of the same compound?
**A.** 1.36 % ID/g

**Q.** What about the Drug uptake (Stomach [33]) of the same compound?
**A.** 2.32 % ID/organ

**Q.** And the Drug uptake (Stomach [34])?
**A.** 7.38 % ID/organ

**Q.** And the Drug uptake (Kidney [35])?
**A.** 3.02 % ID/g

**Q.** What about the Drug uptake (Intestine [36]) of the same compound?
**A.** 8.46 % ID/g

**Q.** And the Drug uptake (Stomach [37])?
**A.** 1.08 % ID/organ

**Q.** With `Oc1ccc(-c2nc(-c3ccc(I)cc3)no2)cc1` as the compound, how does the Ki [1] read?
**A.** 47.1 nM

**Q.** For `CN(C)c1ccc(-c2nc(-c3ccc(I)cc3)no2)cc1`, which Ki [1] is on record?
**A.** 15.4 nM
